Results as given in article PMC7529613 (International Journal for Parasitology: Drugs and Drug …, 2020).

How the values were obtained:
[1] = system: T. gondii; experiment: T. gondii growth inhibitory assay; type: cell-based, Toxoplasma gondii; settings: for IC50: read-out: IC50 T. gondii (anti-Toxoplasma IC50); for selectivity ratio at 48 h: human, Selectivity index (SI) = Cytotoxicity IC50/Anti-parasitic IC50, HFF cytotoxicity IC50 / anti-Toxoplasma IC50
Outline: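 YFP-expressing RH-strain tachyzoites (~3500/well) were added to confluent HFF in supplemented IMDM. Test compound in DMSO (20 μM single dose, or 0–8 μM / 0–40 μM series) was added immediately or 2 h post-infection. Atovaquone 0.48 μM was the positive control; DMSO the negative. After 48 h at 37 °C/5% CO2, parasite YFP fluorescence was quantified by microscopy. IC50 came from triplicate-mean dose–response curves. SI = HFF cytotoxicity IC50/anti-Toxoplasma IC50.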

[2] = system: C. parvum; experiment: C. parvum growth inhibitory assay; type: cell-based, Cryptosporidium parvum
Outline: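 Sporozoites were excysted (HBSS, 60 min at 37 °C, then 1.5% sodium taurocholate, 60 min) and […]. 4 × 10^4 were added per well to confluent HCT-8 cells in supplemented RPMI-1640. […] After 72 h at 37 °C/5% CO2: fixed, antibody-stained, microscopy fluorescence quantified. […] Triplicate, ≥3 repeats.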

[3] = Cytotoxicity assay; type: cell-based; settings: human, uninfected HCT-8 cells
Outline: (§1)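 Confluent host cells were used: HCT-8 in phenol-red-free supplemented RPMI 1640, HFF in phenol-red-free DMEM with 10% FBS. Test compound in DMSO was added at 0–700 μM, with matched DMSO controls, for 48 h at 37 °C/5% CO2. WST-1 was added for 1 h in the dark and absorbance read at 420 nm. Viability inhibition was taken relative to DMSO. IC50 came from dose–response curves of triplicate means.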

[4] = Cytotoxicity assay; type: cell-based; settings: human, uninfected HFF cells
Outline: as §1

[5] = system: Cryptosporidium; settings: read-out: anti-Cryptosporidium IC50; ref Li et al., 2019; cited from earlier work
[6] = Toxoplasma gondii, HFF, 48 h, read-out: Inhibition of T. gondii growth

Compound: CC(C)=CCC/C(C)=C\COC(=O)NC(=O)C12CC3CC(CC(C3)C1)C2 [GMG-1-09, (Z)-3,7-Dimethylocta-2,6-dien-1-yl (adamantane-1-carbonyl)carbamate]
- IC50 T. gondii (anti-Toxoplasma IC50) ([1]; YFP-expressing RH tachyzoites in HFF cells, 48 h of culture): not potent
- inhibition at 20 µM ([2]; Cryptosporidium parvum, HCT-8, read-out: Inhibition of C. parvum growth): ~70%
- selectivity ratio at 72 h ([2]; human, Selectivity index (SI) = Cytotoxicity IC50/Anti-parasitic IC50, HCT-8 cytotoxicity IC50 / anti-Cryptosporidium IC50): ~14
- IC50 at 48 h [3]: 450 µM

Compound: COc1ccccc1C(=O)NC(=O)NC(=O)c1ccccc1OC [JS-1-09, N,N′-Carbonylbis(2-methoxybenzamide)]
- Inhibition of T. gondii growth ([1]; 8 μM compound, 48 h): almost completely inhibited
- Selectivity index (SI) = Cytotoxicity IC50/Anti-parasitic IC50 ([1]; HFF cytotoxicity IC50 / anti-Toxoplasma IC50): 52.9
- IC50 ([1]; Toxoplasma gondii, HFF, 48 h): 1.21 µM
- inhibition at 20 µM [1, 6]: ~100%
- selectivity ratio at 48 h [1]: ~53
- IC50 at 48 h [4]: 64 µM

Compound: CC(C)=CCC/C(C)=C/CNC(=O)NC(=O)c1ccc(F)c(F)c1F [JS-2-20, (E)-N-((3,7-Dimethylocta-2,6-dien-1-yl)carbamoyl)-2,3,4-trifluorobenzamide]
- IC50 ([1]; Toxoplasma gondii, HFF, 48 h): 10.9 µM
- inhibition at 20 µM [1, 6]: ~80%
- selectivity ratio at 48 h [1]: 5.7
- IC50 at 48 h [4]: 62.6 µM

Compound: O=C(NC(=O)c1ccc(F)c(F)c1F)OC1C2CC3CC(C2)CC1C3 (stereo not drawn) [JS-2-35, Adamantan-2-yl (2,3,4-trifluorobenzoyl)carbamate]
- IC50 ([1]; Toxoplasma gondii, HFF, 48 h): 10.5 µM
- inhibition at 20 µM [1, 6]: ~80%
- selectivity ratio at 48 h [1]: 5.6
- IC50 at 48 h [4]: 59.2 µM

Compound: O=C(NC(=O)c1ccc(F)c(F)c1F)OC12CC3CC(CC(C3)C1)C2 [JS-2-49, Adamantan-1-yl (2,3,4-trifluorobenzoyl)carbamate]
- IC50 ([1]; Toxoplasma gondii, HFF, 48 h): 12.1 µM
- inhibition at 20 µM [1, 6]: ~90%
- selectivity ratio at 48 h [1]: 5.4
- IC50 at 48 h [4]: 65.5 µM

Compound: O=C1C(O)=C([C@H]2CC[C@H](c3ccc(Cl)cc3)CC2)C(=O)c2ccccc21 [atovaquone, reference compound]
- inhibition at 0.5 µM [1, 6]: ~100%

Compound: NC[C@@H]1O[C@H](O[C@H]2[C@@H](O)[C@H](O[C@@H]3[C@@H](O)[C@H](N)C[C@H](N)[C@H]3O[C@H]3O[C@H](CO)[C@@H](O)[C@H](O)[C@H]3N)O[C@@H]2CO)[C@H](N)[C@@H](O)[C@@H]1O [paromomycin]
- IC50 [5]: 450 µM
